Results on 17 compounds are retold here after ChEMBL document CHEMBL6134775, “Breaking boundaries in diabetic nephropathy treatment: design and synthesis of novel steroidal SGLT2 inhibitors” (RSC Med Chem, 2025).

Data set [1] concerns the target T1, Sodium/glucose cotransporter 2 (Rattus norvegicus) (UniProt P53792).
T1 sequence (whole entry): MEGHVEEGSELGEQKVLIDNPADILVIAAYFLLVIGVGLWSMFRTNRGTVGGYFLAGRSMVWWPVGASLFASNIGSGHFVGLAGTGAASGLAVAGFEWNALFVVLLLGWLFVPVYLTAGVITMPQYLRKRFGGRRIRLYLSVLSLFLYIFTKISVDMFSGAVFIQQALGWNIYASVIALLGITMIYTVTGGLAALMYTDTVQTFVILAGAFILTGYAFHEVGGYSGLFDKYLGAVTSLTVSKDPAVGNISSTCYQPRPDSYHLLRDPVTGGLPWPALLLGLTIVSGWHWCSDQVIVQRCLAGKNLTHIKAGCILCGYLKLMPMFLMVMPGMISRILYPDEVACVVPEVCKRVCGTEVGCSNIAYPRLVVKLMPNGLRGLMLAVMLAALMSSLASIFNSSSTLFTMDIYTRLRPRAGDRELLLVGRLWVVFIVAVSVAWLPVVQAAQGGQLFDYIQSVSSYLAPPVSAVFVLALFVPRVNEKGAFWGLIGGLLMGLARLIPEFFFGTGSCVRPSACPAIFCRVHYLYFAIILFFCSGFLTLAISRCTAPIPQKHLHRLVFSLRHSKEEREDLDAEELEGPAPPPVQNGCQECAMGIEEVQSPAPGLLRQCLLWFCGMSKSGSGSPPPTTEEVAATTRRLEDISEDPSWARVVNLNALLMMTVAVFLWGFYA
In words: Inhibition of SGLT2-mediated glucose uptake in rat NRK-52E cells assessed as reduction in glucose uptake at 1 to 10 uM preincubated with 33 mM glucose for 6 hrs followed by compound addition and measured after 24 hrs by fluorescence based microplate reader analysis. The format is cell-based. The conditions noted are these: dose 1-10 µM. The gist of the method:
(§1)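 6-NBDG uptake in NRK-52E cells seeded at 1×10^4/well, exposed to 33 mM glucose for 6 h, then to compound (1, 5, 10 μM; dose series 100 nM-10 μM; vehicle 0.1% DMSO + 1XPBS) for 24 h. Cells were rinsed in Na+-free buffer and given 20 μM 6-NBDG in Na+ or Na+-free HEPES buffer (pH 7.4) for 20 min at 37 °C. After lysis in 1% Triton X (pH 10) plus DMSO, fluorescence was read at 470/540 nm. Results are fold change vs control; n = 3.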

Data set [2] concerns NRK-52E. The data set can be described thus: Cytotoxicity against rat NRK-52E cells assessed as reduction in cell viability at 1 to 50 uM pretreated with 33 mM glucose for 6 hrs followed by compound addition and measured after 24 hrs by Alamar blue dye based microplate reader analysis. The format is toxicity. The conditions noted are these: dose 1-50 µM. The gist of the method:
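Alamar blue assay in NRK-52E cells grown in high-glucose DMEM with 10% FBS at 37 °C, 5% CO2. At 80-90% confluency, cells got 33 mM glucose for 6 h, then compound at 1-50 μM (vehicle 0.1% DMSO + 1XPBS) for 24 h. Dye incubation 4 h; OD read at 570 and 600 nm. Viability expressed as the absorbance ratio to the vehicle control.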
(Alamar Blue is a resazurin reagent that responds to reducing activity.)

Data set [3] relates to NRK-52E. In words: Downregulation of IL-6 expression in glucose induced rat NRK-52E cells at 0.005 to 5 uM by Western blotting analysis. The following applies: dose 0.005-5 µM. Format: functional, cell-based. On the technique in general: Immunoblotting shows a protein as a band on a membrane.
Data set [4] relates to NRK-52E. In words: Downregulation of TGF-beta1 expression in glucose induced rat NRK-52E cells at 0.005 to 5 uM by Western blotting analysis. Format: functional, cell-based. The conditions noted are these: dose 0.005-5 µM.
In data set [5] the test system is NRK-52E. The data set can be described thus: Downregulation of NOX-4 expression in glucose induced rat NRK-52E cells at 1 to 5 uM by Western blotting analysis. The format is functional, cell-based. The following applies: dose 1-5 µM.
Data set [6] concerns the target T2, Sodium/glucose cotransporter 2 (Rattus norvegicus, UniProt P53792).
T2 sequence (P53792 whole entry): T1 sequence (whole entry)
In words: Inhibition of SGLT2-mediated glucose uptake in rat NRK-52E cells assessed as reduction in glucose uptake preincubated with 33 mM glucose for 6 hrs followed by compound addition and measured after 24 hrs by fluorescence based microplate reader analysis. The format is cell-based. The gist of the method:
as §1

In data set [7] the test system is NRK-52E. The data set can be described thus: Inhibition of ROS generation in rat NRK-52E cells assessed as reduction in intracellular ROS generation at 0.25 to 10 uM preincubated with glucose for 6 hrs followed by compound addition and measured after 24 hrs by DCFDA staining based spectrofluorometric analysis. The conditions noted are these: dose 0.25-10 µM. The format is functional, cell-based. An outline of the steps: (§2)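 NRK-52E cells in 24-well plates got 33 mM glucose for 6 h, then compound at 100 nM-10 μM (vehicle 0.1% DMSO + 1XPBS) for 24 h. Cells were loaded with 10 μM H2DCFDA for 30 min at 37 °C in the dark, lysed with 1% Triton X-100 and DMSO. Fluorescence was read at 480/530 nm in triplicate; the glucose-only signal was set as 100%.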

The target of data set [8] is T1, Sodium/glucose cotransporter 2 (Rattus norvegicus). In words: Inhibition of SGLT2-mediated glucose uptake in rat NRK-52E cells assessed as fold decrease in reduction of glucose uptake at 1 uM preincubated with 33 mM glucose for 6 hrs followed by compound addition and measured after 24 hrs by fluorescence based microplate reader analysis relative to glucose alone. The format is cell-based. The gist of the method:
as §1

Data set [9] shares this target. In words: Inhibition of SGLT2-mediated glucose uptake in rat NRK-52E cells assessed as reduction in glucose uptake by measuring fold change at 500 nM preincubated with 33 mM glucose for 6 hrs followed by compound addition and measured after 24 hrs by fluorescence based microplate reader analysis. Format: cell-based. The gist of the method: as §1
For a further data set, the system named is Mitochondrial membrane. The data set can be described thus: Restoration of mitochondrial membrane depolarization in glucose induced rat NRK-52E cells assessed as increase in green fluorescence intensity at […] pretreated with glucose for 6 hrs followed by compound addition and measured after 24 hrs by rhodamine-123 staining based cytofluorimetric analysis. The format is cell membranes. An outline of the steps:
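NRK-52E cells (2×10^5/well) received 33 mM glucose for 6 h, then compound at 500 nM, 1 or 5 μM for 24 h. They were stained with 200 ng/mL rhodamine 123 for 30 min at 37 °C, washed, and analysed by flow cytometry.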

Data set [10] concerns NRK-52E. The data set can be described thus: Induction of AMPK phosphorylation in glucose induced rat NRK-52E cells at 1 to 5 uM by Western blotting analysis. The format is cell-based. The following applies: filed as activator, dose 1-5 µM.
The test system of data set [11] is NRK-52E. In words: Inhibition of collagen-IV expression in glucose induced rat NRK-52E cells at 0.005 to 5 uM by Western blotting analysis. The format is functional, cell-based. The following applies: dose 0.005-5 µM.
The test system of data set [12] is NRK-52E. In words: Inhibition of fibronectin expression in glucose induced rat NRK-52E cells at 0.005 to 5 uM by Western blotting analysis. The format is functional, cell-based. The following applies: dose 0.005-5 µM.
Data set [13] deals with NRK-52E. The data set can be described thus: Effect of SGLT1 protein expression in glucose-induced rat NRK-52E cells at 1 to 5 uM by Western blotting analysis. The format is functional, cell-based. The following applies: dose 1-5 µM.
Data set [14] relates to NRK-52E. In words: Inhibition of NF-kappaB activation in glucose induced rat NRK-52E cells at 0.005 to 5 uM by Western blotting analysis. The format is cell-based. The conditions noted are these: dose 0.005-5 µM.
Data set [15] relates to NRK-52E. In words: Downregulation of SGLT2 protein expression in glucose-induced rat NRK-52E cells at 1 to 5 uM by Western blotting analysis. The format is functional, cell-based. The conditions noted are these: dose 1-5 µM. The gist of the method:
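NRK-52E cells got 33 mM glucose for 6 h, then compound for 24 h, and were lysed in RIPA with protease/phosphatase inhibitors; protein was measured by BCA. Samples of about 20-30 μg were run on 10% SDS-PAGE and transferred to nitrocellulose. Blots were blocked in 1% BSA, probed with anti-SGLT2 (1:1000) overnight at 4 °C, then HRP anti-rabbit (1:1000) for 2 h, and detected by ECL with densitometry. β-actin served as loading control; three repeats.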

The test system of data set [16] is NRK-52E. In words: Inhibition of ROS generation in rat NRK-52E cells assessed as reduction in intracellular ROS generation at […] preincubated with glucose for 6 hrs followed by compound addition and measured after 24 hrs by DCFDA staining based spectrofluorometric analysis relative to glucose alone. The format is functional, cell-based. The gist of the method:
as §2

One may read the IC50 as the concentration that inhibits the measured activity by half.

Activity calls are given as the source filed them. The calls are words filed in the database; no cut-off is given here.

For the compound `COc1cccc2nn3c4c(cnc3c12)C[C@H]1[C@@H]2CC=C3C[C@@H](OC(C)=O)CC[C@]3(C)[C@H]2CC[C@]41C`, the inhibition entry in data set [1] is “inactive”. In the data set on NRK-52E [2], the Activity entry is on record as “Non-toxic”.

Consider `C[C@]12CC[C@H](O)CC1=CC[C@@H]1[C@@H]2CC[C@]2(C)c3c(cnc4nc5ccccc5n34)C[C@@H]12`, for which the result in the data set on NRK-52E [3], with NRK-52E [4], with NRK-52E [5], in the data set on Mitochondrial membrane, with NRK-52E [10] and with NRK-52E [15] was Active. The IC50 in data set [6] was 2.91 nM. In addition, in the data set with NRK-52E [7], the inhibition result was “Active; Significant Decrease Observed”. The fold change (FC) in data set [8] is 2; in [9], 1.4. Further, the inhibition result (in data set [1]; with NRK-52E [11]; in the data set on NRK-52E [12]; in the data set with NRK-52E [14]; in the data set with NRK-52E [16]) was “Active” each time. The Activity result with NRK-52E [2] is listed as “Non-toxic”. Moreover, the result in the data set on NRK-52E [13] was inactive.

In the case of `CC(=O)O[C@H]1CC[C@@]2(C)C(=CC[C@@H]3[C@@H]2CC[C@]2(C)c4c(cnc5nc6ccccc6n45)C[C@@H]32)C1`, the Activity entry in the data set with NRK-52E [2] is recorded as “Non-toxic”.

`CC(=O)O[C@H]1CC[C@@]2(C)C(=CC[C@@H]3[C@@H]2CC[C@]2(C)c4c(cnc5nc6cc(Cl)ccc6n45)C[C@@H]32)C1`: the Activity result in the data set on NRK-52E [2] was “Non-toxic”.

As to `C[C@]12CC[C@H](O)CC1=CC[C@@H]1[C@@H]2CC[C@]2(C)c3c(cnc4nc5cc(Cl)ccc5n34)C[C@@H]12`, the Activity result in the data set on NRK-52E [2] is listed as “Non-toxic”.

As for `CC(=O)O[C@H]1CC[C@@]2(C)C(=CC[C@@H]3[C@@H]2CC[C@]2(C)c4c(cnc5nc6c(Cl)cccc6n45)C[C@@H]32)C1`, the Activity entry in the data set with NRK-52E [2] was “Non-toxic”.

Take `CC(=O)O[C@H]1CC[C@@]2(C)C(=CC[C@@H]3[C@@H]2CC[C@]2(C)c4c(cnc5cc(-c6ccccc6)nn45)C[C@@H]32)C1`: the Activity result in the data set with NRK-52E [2] is “Non-toxic”.

In the case of `C[C@]12CC[C@H](O)CC1=CC[C@@H]1[C@@H]2CC[C@]2(C)c3c(cnc4cc(-c5ccc(Br)cc5)nn34)C[C@@H]12`, in the data set with NRK-52E [2], the Activity result is reported as “Non-toxic”.

Turning to `Cc1ccc([C@@H]2O[C@H](CO)[C@@H](O)[C@H](O)[C@H]2O)cc1Cc1ccc(-c2ccc(F)cc2)s1` [CANAGLIFLOZIN ANHYDROUS], in data set [6], the concentration for half-maximal inhibition (IC50) was 2.35 nM.

Regarding `C[C@]12CC[C@H](O)CC1=CC[C@@H]1[C@@H]2CC[C@]2(C)c3c(cnc4cc(-c5ccc(Cl)cc5)nn34)C[C@@H]12`, in the data set on NRK-52E [2], the Activity entry is “Non-toxic”.

Consider `C[C@]12CC[C@H](O)CC1=CC[C@@H]1[C@@H]2CC[C@]2(C)c3c(cnc4nc5c(Cl)cccc5n34)C[C@@H]12`, for which the Activity result with NRK-52E [2] is listed as “Non-toxic”.

In the case of `CC(=O)O[C@H]1CC[C@@]2(C)C(=CC[C@@H]3[C@@H]2CC[C@]2(C)c4c(cnc5c(C#N)cnn45)C[C@@H]32)C1`, the Activity result in the data set with NRK-52E [2] is recorded as “Non-toxic”.

With `CC(=O)O[C@H]1CC[C@@]2(C)C(=CC[C@@H]3[C@@H]2CC[C@]2(C)c4c(cnc5nc6ccc(Cl)cc6n45)C[C@@H]32)C1`, in the data set with NRK-52E [2], the Activity result is recorded as “Non-toxic”.

Turning to `COc1cccc2nn3c4c(cnc3c12)C[C@H]1[C@@H]2CC=C3C[C@@H](O)CC[C@]3(C)[C@H]2CC[C@]41C`, in [1], the inhibition result is “inactive”. The Activity entry in the data set on NRK-52E [2] is “Non-toxic”.

For `C[C@]12CC[C@H](O)CC1=CC[C@@H]1[C@@H]2CC[C@]2(C)c3c(cnc4cc(-c5ccccc5)nn34)C[C@@H]12`, the Activity entry in the data set on NRK-52E [2] is “Non-toxic”.

Turning to `CC(=O)O[C@H]1CC[C@@]2(C)C(=CC[C@@H]3[C@@H]2CC[C@]2(C)c4c(cnc5cc(-c6ccc(Cl)cc6)nn45)C[C@@H]32)C1`, the Activity entry in the data set with NRK-52E [2] is reported as “Non-toxic”.

Consider `CC(=O)O[C@H]1CC[C@@]2(C)C(=CC[C@@H]3[C@@H]2CC[C@]2(C)c4c(cnc5cc(-c6ccc(Br)cc6)nn45)C[C@@H]32)C1`, for which the Activity entry in the data set with NRK-52E [2] was “Non-toxic”.
